Tested on: HEK-293T
Test: Multiplex assay against HEK293T
Assay type: toxicity, cell-based
Conditions: human
Method in brief: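 Tubulin, mitochondrial-mass and membrane-permeability phenotypes are per cents of healthy-nucleus cells. Cells were gated by CellPathfinder machine learning into Hoechst high-intensity objects or normal cells, normal cells into healthy, pyknosed or fragmented nuclei, and pyknosed cells into mitotic or apoptotic. Before that, live cells stained at seeding with Hoechst33342, BioTracker Green Microtubule Cytoskeleton Dye, MitoTracker Red and Annexin V Alexa Fluor 680 were imaged on a CQ1 microscope at 37°C and 5% CO2 after compound addition.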

[1] = 12 h, 1 µM, compound concentration 1 uM, replicate 1
[2] = 12 h, 1 µM, compound concentration 1 uM, replicate 2
[3] = 12 h, 10 µM, compound concentration 10 uM, replicate 1
[4] = 12 h, 10 µM, compound concentration 10 uM, replicate 2
[5] = 24 h, 1 µM, compound concentration 1 uM, replicate 1
[6] = 24 h, 1 µM, compound concentration 1 uM, replicate 2
[7] = 24 h, 10 µM, compound concentration 10 uM, replicate 1
[8] = 24 h, 10 µM, compound concentration 10 uM, replicate 2
[9] = 48 h, 1 µM, compound concentration 1 uM, replicate 1
[10] = 48 h, 1 µM, compound concentration 1 uM, replicate 2
[11] = 48 h, 10 µM, compound concentration 10 uM, replicate 1
[12] = 48 h, 10 µM, compound concentration 10 uM, replicate 2

O=C(O)c1cc2ccccc2c(Cc2c(O)c(C(=O)O)cc3ccccc23)c1O [PAMOIC ACID]
Population Apoptotic (%) [1]: 30% | Population Fragmented Nuclei (%) [1]: 9% | Population Healthy Nuclei (%) [1]: 77% | Population Hoechst High Intensity Objects (%) [1]: 7% | Population Membrane Permeable-Phenotype (%) [1]: 0% | Population Mitochondria Different-Phenotype (%) [1]: 38% | Population Mitotic Cells (%) [1]: 69% | Population Normal (%) [1]: 92% | Population Pyknosed Nuclei (%) [1]: 12% | Population Tubulin-Different-Phenotype (%) [1]: 23% | Total Cell Count [1]: 432 | Population Apoptotic (%) [2]: 58% | Population Fragmented Nuclei (%) [2]: 7% | Population Hoechst High Intensity Objects (%) [2]: 6% | Population Mitochondria Different-Phenotype (%) [2]: 60% | Population Mitotic Cells (%) [2]: 41% | Population Normal (%) [2]: 93% | Population Pyknosed Nuclei (%) [2]: 15% | Population Tubulin-Different-Phenotype (%) [2]: 21% | Total Cell Count [2]: 303 | Population Apoptotic (%) [3]: 34% | Population Fragmented Nuclei (%) [3]: 8% | Population Healthy Nuclei (%) [3]: 79% | Population Hoechst High Intensity Objects (%) [3]: 8% | Population Membrane Permeable-Phenotype (%) [3]: 0% | Population Mitochondria Different-Phenotype (%) [3]: 44% | Population Mitotic Cells (%) [3]: 65% | Population Normal (%) [3]: 91% | Population Pyknosed Nuclei (%) [3]: 12% | Population Tubulin-Different-Phenotype (%) [3]: 34% | Total Cell Count [3]: 446 | Population Apoptotic (%) [4]: 52% | Population Fragmented Nuclei (%) [4]: 4% | Population Healthy Nuclei (%) [4]: 81% | Population Mitochondria Different-Phenotype (%) [4]: 55% | Population Mitotic Cells (%) [4]: 47% | Population Pyknosed Nuclei (%) [4]: 13% | Population Tubulin-Different-Phenotype (%) [4]: 26% | Total Cell Count [4]: 275 | Population Apoptotic (%) [5]: 29% | Population Fragmented Nuclei (%) [5]: 8% | Population Healthy Nuclei (%) [5]: 78% | Population Hoechst High Intensity Objects (%) [5]: 6% | Population Membrane Permeable-Phenotype (%) [5]: 1% | Population Mitochondria Different-Phenotype (%) [5]: 22% | Population Mitotic Cells (%) [5]: 70% | Population Normal (%) [5]: 93% | Population Pyknosed Nuclei (%) [5]: 12% | Population Tubulin-Different-Phenotype (%) [5]: 16% | Total Cell Count [5]: 559 | Population Apoptotic (%) [6]: 40% | Population Fragmented Nuclei (%) [6]: 5% | Population Healthy Nuclei (%) [6]: 86% | Population Membrane Permeable-Phenotype (%) [6]: 0% | Population Mitochondria Different-Phenotype (%) [6]: 39% | Population Mitotic Cells (%) [6]: 59% | Population Pyknosed Nuclei (%) [6]: 7% | Total Cell Count [6]: 378 | Population Apoptotic (%) [7]: 29% | Population Fragmented Nuclei (%) [7]: 9% | Population Healthy Nuclei (%) [7]: 75% | Population Hoechst High Intensity Objects (%) [7]: 5% | Population Membrane Permeable-Phenotype (%) [7]: 0% | Population Mitochondria Different-Phenotype (%) [7]: 27% | Population Mitotic Cells (%) [7]: 70% | Population Normal (%) [7]: 94% | Population Pyknosed Nuclei (%) [7]: 14% | Population Tubulin-Different-Phenotype (%) [7]: 22% | Total Cell Count [7]: 592 | Population Apoptotic (%) [8]: 41% | Population Fragmented Nuclei (%) [8]: 5% | Population Healthy Nuclei (%) [8]: 79% | Population Hoechst High Intensity Objects (%) [8]: 7% | Population Mitochondria Different-Phenotype (%) [8]: 43% | Population Mitotic Cells (%) [8]: 58% | Population Normal (%) [8]: 92% | Population Pyknosed Nuclei (%) [8]: 15% | Population Tubulin-Different-Phenotype (%) [8]: 18% | Total Cell Count [8]: 365 | Population Apoptotic (%) [9]: 18% | Population Fragmented Nuclei (%) [9]: 11% | Population Healthy Nuclei (%) [9]: 81% | Population Hoechst High Intensity Objects (%) [9]: 2% | Population Membrane Permeable-Phenotype (%) [9]: 1% | Population Mitochondria Different-Phenotype (%) [9]: 13% | Population Mitotic Cells (%) [9]: 81% | Population Normal (%) [9]: 97% | Population Pyknosed Nuclei (%) [9]: 7% | Population Tubulin-Different-Phenotype (%) [9]: 10% | Total Cell Count [9]: 998 | Population Apoptotic (%) [10]: 48% | Population Fragmented Nuclei (%) [10]: 8% | Population Healthy Nuclei (%) [10]: 84% | Population Hoechst High Intensity Objects (%) [10]: 7% | Population Membrane Permeable-Phenotype (%) [10]: 0% | Population Mitochondria Different-Phenotype (%) [10]: 27% | Population Mitotic Cells (%) [10]: 51% | Population Normal (%) [10]: 92% | Population Pyknosed Nuclei (%) [10]: 6% | Population Tubulin-Different-Phenotype (%) [10]: 11% | Total Cell Count [10]: 494 | Population Apoptotic (%) [11]: 24% | Population Fragmented Nuclei (%) [11]: 13% | Population Healthy Nuclei (%) [11]: 79% | Population Hoechst High Intensity Objects (%) [11]: 3% | Population Membrane Permeable-Phenotype (%) [11]: 0% | Population Mitochondria Different-Phenotype (%) [11]: 18% | Population Mitotic Cells (%) [11]: 75% | Population Normal (%) [11]: 96% | Population Pyknosed Nuclei (%) [11]: 7% | Population Tubulin-Different-Phenotype (%) [11]: 10% | Total Cell Count [11]: 879 | Population Apoptotic (%) [12]: 36% | Population Fragmented Nuclei (%) [12]: 11% | Population Healthy Nuclei (%) [12]: 82% | Population Hoechst High Intensity Objects (%) [12]: 7% | Population Mitochondria Different-Phenotype (%) [12]: 27% | Population Mitotic Cells (%) [12]: 64% | Population Normal (%) [12]: 92% | Population Pyknosed Nuclei (%) [12]: 5% | Population Tubulin-Different-Phenotype (%) [12]: 12% | Total Cell Count [12]: 517

From ChEMBL document CHEMBL5058577, “EUbOPEN Chemogenomics Library 2 (Multiplex)” (2022)
